This is an account of results in ChEMBL document CHEMBL1134509, “Transformation of a kappa-opioid receptor antagonist to a kappa-agonist by transfer of a guanidinium group from the 5'- to 6'-position of naltrindole” (J Med Chem, 2001).

By Ki is commonly meant a measure of affinity in units of concentration, obtained from inhibition or displacement. Low values mean higher affinity, high ones lower affinity.

Structures are written as SMILES. Where only a bound is given, the exact number is not on record here.

Experiment [1] has as its target Kappa-type opioid receptor (Cavia porcellus) (UniProt P41144). The settings on record: Ileum, 20 nM.
Experiment [2] addresses T1, Kappa-type opioid receptor (Rattus norvegicus, UniProt P34975). Description: Effect on binding to wild-type opioid receptor kappa 1 using [3H]diprenorphine in transiently expressed […] HEK293 cells. The format is cell-based. A digest of the protocol:
(§1)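 Run in 25 mM HEPES pH 7.4 for 90 min at room temperature, filtered and scintillation counted. Nonspecific binding defined with 10 µM naltrexone. Ki from IC50 by Cheng-Prusoff, mean ± SE of three experiments in duplicate.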

Experiment [3] concerns the target Kappa-type opioid receptor (Cavia porcellus) (UniProt P41144). Description: Opioid antagonist potency towards opioid receptor kappa 1 determined in guinea pig ileum preparation. The format is functional, tissue-based. A digest of the protocol: (§2)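 Electrically stimulated guinea pig ileal longitudinal muscle. Antagonist at 100 nM unless noted (some at 20 nM) was preincubated 15 min, then concentration-response curves to κ agonist ethylketazocine or µ agonist morphine were run with and without antagonist in the same tissue. IC50 ratio taken from the curves; Ke = [antagonist]/(IC50 ratio − 1). Mean ± SEM, n in parentheses.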

The next experiment addresses Mu-type opioid receptor (Rattus norvegicus, UniProt P33535). Briefly: Binding affinity towards rat mu-opioid receptor was determined using [3H]diprenorphine as radioligand. A digest of the protocol: as §1
The target in experiment [4] is Delta-type opioid receptor (Mus musculus) (UniProt P32300). Description: Opioid antagonist potency, determined in mouse vas deferens (MVD) preparation, using DADLE (delta-opioid) as agonist, expressed as IC50 ratio. The format is functional. The essentials: (§3)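 Electrically stimulated mouse vas deferens. Antagonist, normally 100 nM, preincubated 15 min before concentration-response curves to δ agonist DADLE, obtained with and without antagonist in the same preparation. IC50 ratio from the curves; Ke = [antagonist]/(IC50 ratio − 1), not computed when ratio <1. Mean ± SEM.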

Experiment [5] concerns the target Delta-type opioid receptor (Mus musculus, UniProt P32300). Description: Binding affinity towards mouse delta-opioid receptor was determined using [3H]diprenorphine as radioligand. The essentials:
as §1

Experiment [6] concerns the target Mu-type opioid receptor (Cavia porcellus) (UniProt P97266). Briefly: Opioid antagonist potency, determined in guinea pig ileum (GPI) preparation, using morphine (mu-opioid) as agonist, expressed as IC50 ratio. The format is functional, tissue-based. A digest of the protocol: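 Morphine concentration-response curves in electrically stimulated guinea pig ileal longitudinal muscle, run with and without antagonist (100 nM unless noted, 15 min preincubation) in the same preparation. Result expressed as the IC50 ratio of agonist with versus without antagonist.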

For experiment [7], the target named is Kappa-type opioid receptor (Cavia porcellus) (UniProt P41144). Description: Opioid antagonist potency, determined in the guinea pig ileum (GPI) preparation, by employing EK (kappa-opioid) as agonist, expressed as IC50 ratio. The format is functional, tissue-based. A digest of the protocol: as §2
Experiment [8] concerns the target T1, Kappa-type opioid receptor. Briefly: Binding affinity towards rat opioid receptor kappa 1 was determined using [3H]diprenorphine radioligand. The essentials:
as §1

Experiment [9] deals with Delta-type opioid receptor (Mus musculus) (UniProt P32300). Description: Opioid antagonist potency, determined in mouse vas deferens (MVD) preparation, using DADLE (delta-opioid) as agonist (Ke=antagonist/IC50 ratio -1). The format is functional. The essentials: as §3
The target of experiment [10] is Kappa-type opioid receptor (Rattus norvegicus, UniProt P34975, E297A). Briefly: Effect on binding to kappa(Glu297Ala) opioid receptor, using [3H]diprenorphine in transiently expressed […] HEK293 cells. The format is cell-based. The essentials:
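Rat κ receptor carrying the Glu297Ala mutation, subcloned in pcDNA3, was transiently expressed in HEK-293 cells by calcium phosphate transfection. Ki was derived by Cheng-Prusoff.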

Experiment [11] concerns the target Mu-type opioid receptor (Cavia porcellus) (UniProt P97266). Particulars: Ileum, 20 nM.
Experiment [12] has the same target. Briefly: Opioid antagonist potency, determined in guinea pig ileum (GPI) preparation, using morphine (mu-opioid) as agonist (Ke=antagonist/IC50 ratio -1). The format is functional, tissue-based. The essentials:
as §2

T1 sequence (P34975 whole entry): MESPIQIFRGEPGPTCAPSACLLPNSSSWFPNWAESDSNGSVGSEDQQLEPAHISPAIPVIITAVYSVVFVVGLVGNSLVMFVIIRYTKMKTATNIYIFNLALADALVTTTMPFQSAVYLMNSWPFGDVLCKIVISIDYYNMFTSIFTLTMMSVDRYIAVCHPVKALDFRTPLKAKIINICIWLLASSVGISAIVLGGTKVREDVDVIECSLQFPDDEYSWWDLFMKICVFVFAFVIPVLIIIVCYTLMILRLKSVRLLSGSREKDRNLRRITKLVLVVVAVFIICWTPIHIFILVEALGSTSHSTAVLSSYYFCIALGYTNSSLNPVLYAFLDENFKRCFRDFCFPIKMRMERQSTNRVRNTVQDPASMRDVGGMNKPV
Delta-type opioid receptor (Mus musculus), sequence (P32300 whole entry): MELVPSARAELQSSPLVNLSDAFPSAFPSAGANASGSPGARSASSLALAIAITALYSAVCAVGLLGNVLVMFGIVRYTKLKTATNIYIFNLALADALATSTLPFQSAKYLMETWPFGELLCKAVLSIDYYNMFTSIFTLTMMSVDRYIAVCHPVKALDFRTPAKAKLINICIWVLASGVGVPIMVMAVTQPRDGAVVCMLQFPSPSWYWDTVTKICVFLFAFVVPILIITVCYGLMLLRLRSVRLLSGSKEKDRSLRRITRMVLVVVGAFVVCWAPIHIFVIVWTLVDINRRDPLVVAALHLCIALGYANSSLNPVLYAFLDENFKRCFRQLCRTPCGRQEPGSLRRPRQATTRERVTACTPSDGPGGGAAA
Mu-type opioid receptor (Cavia porcellus), sequence (P97266 whole entry): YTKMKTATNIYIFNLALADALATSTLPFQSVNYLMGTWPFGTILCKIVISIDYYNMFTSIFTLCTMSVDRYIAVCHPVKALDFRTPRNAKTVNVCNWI
Kappa-type opioid receptor (Cavia porcellus), sequence (P41144 whole entry): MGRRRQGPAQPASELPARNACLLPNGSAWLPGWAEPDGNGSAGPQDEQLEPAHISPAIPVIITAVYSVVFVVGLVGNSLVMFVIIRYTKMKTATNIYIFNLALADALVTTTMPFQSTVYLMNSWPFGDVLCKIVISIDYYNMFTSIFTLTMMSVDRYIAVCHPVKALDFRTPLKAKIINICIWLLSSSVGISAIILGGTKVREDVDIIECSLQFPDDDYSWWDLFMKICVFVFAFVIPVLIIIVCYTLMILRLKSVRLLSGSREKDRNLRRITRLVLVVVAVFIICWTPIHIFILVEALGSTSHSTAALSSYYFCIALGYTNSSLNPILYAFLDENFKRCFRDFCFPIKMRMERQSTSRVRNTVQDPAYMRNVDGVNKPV
Kappa-type opioid receptor (Rattus norvegicus, UniProt P34975, E297A), sequence (P34975 whole entry E297A): as the sequence (P34975 whole entry) above, with E297A counted along it
Delta-type opioid receptor, sequence (P32300 whole entry): as the sequence (P32300 whole entry) above
Mu-type opioid receptor, sequence (P33535 whole entry): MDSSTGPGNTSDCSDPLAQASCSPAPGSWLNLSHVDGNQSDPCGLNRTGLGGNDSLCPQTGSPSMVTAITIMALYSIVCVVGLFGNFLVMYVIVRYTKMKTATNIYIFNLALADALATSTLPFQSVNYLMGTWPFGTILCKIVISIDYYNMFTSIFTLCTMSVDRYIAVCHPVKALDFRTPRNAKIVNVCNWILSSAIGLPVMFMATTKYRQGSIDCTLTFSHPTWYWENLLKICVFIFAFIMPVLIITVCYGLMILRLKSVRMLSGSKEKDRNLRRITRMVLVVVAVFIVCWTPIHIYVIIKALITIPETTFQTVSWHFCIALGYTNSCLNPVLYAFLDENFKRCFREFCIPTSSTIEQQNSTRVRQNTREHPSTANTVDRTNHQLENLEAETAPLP

For the compound `N=C(N)Nc1ccc2[nH]c3c(c2c1)C[C@@]1(O)[C@H]2Cc4ccc(O)c5c4[C@@]1(CCN2CC1CC1)[C@H]3O5` [GUANIDINONALTRINDOLE], in [1], the IC50 ratio turned out to be 139. Further, the Ki in experiment [2] was determined as 0.00021 µM. The Ke in experiment [3] is 0.16 nM.
Consider `N=C(N)Nc1cccc2[nH]c3c(c12)C[C@@]1(O)[C@H]2Cc4ccc(O)c5c4[C@@]1(CCN2CC1CC1)[C@H]3O5`, for which the Ki (at Mu-type opioid receptor; in experiment [5]; in experiment [8]) was > 1 µM throughout. In addition, the figures for the IC50 ratio in [4], in [6] and in [7] were 1.4, 0.34 and 2.3, respectively. For the same compound, the Ke in experiment [9] stood at 263 nM; in [3] it was 80 nM.
As to `N=C(N)Nc1ccc2c3c([nH]c2c1)[C@@H]1Oc2c(O)ccc4c2[C@@]12CCN(CC1CC1)[C@H](C4)[C@]2(O)C3`, the Ki is 0.00113 µM in [2] and 0.0123 µM in experiment [10]. In addition, the IC50 ratio in experiment [4] was found to be 0.2.
As to `Oc1ccc2c3c1O[C@H]1c4[nH]c5c(c4C[C@@]4(O)[C@@H](C2)N(CC2CC2)CC[C@]314)C[C@@]1(O)[C@H]2Cc3ccc(O)c4c3[C@@]1(CCN2CC1CC1)[C@H]5O4`, the IC50 ratio in [1] stood at 49.8; in experiment [4], 10.4; in experiment [11] it was 2.6.
With `N=C(N)Nc1cccc2c3c([nH]c12)[C@@H]1Oc2c(O)ccc4c2[C@@]12CCN(CC1CC1)[C@H](C4)[C@]2(O)C3`, the inhibition constant Ki in [2] amounted to 0.0327 µM; in experiment [10], 0.0473 µM. For the same compound, the IC50 ratio in [4] was found to be 105; in experiment [6], 1.4; in experiment [7], 2. Further, the Ke in experiment [12] was 238 nM; in [9], 0.96 nM; in experiment [3], 100 nM.
